Source: ChEMBL document CHEMBL1123507, “Antipicornavirus activity of substituted phenoxybenzenes and phenoxypyridines” (J Med Chem, 1986)
In brackets after ≈: the same amount, converted by molar mass.

Experiments:
Enterovirus [1] = assay: Lowest concentration to reduce viral effect by 50% or more against Rhinovirus (RV)-2; assay type: functional
Outline: (§1)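 HeLa monolayers were seeded at (1.0-1.3) × 10^5 cells/well, grown 24 h at 36 °C in 5% CO2 to 60–75% cover, then refed with maintenance medium (1-2% heat-inactivated FCS) containing two-fold serial compound dilutions made from a 200 μg/mL stock in Me2SO/medium, with final Me2SO ≤0.1%. Cells were challenged with 10-100 TCID50 virus, and CPE was read microscopically at 48 and 72 h. MIC50 was the lowest concentration giving ≥50% CPE reduction versus virus control. Cytotoxicity was the lowest concentration causing cell death, a growth change or a morphology change in uninfected cultures.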

Enterovirus [2] = assay: Ratio of the MIC50 of 6-(4-Nitro-phenoxy)-nicotinonitrile compared to compound obtained in the same test for Rhinovirus (RV)-1A; assay type: functional
Outline: (§2)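 Relative activity was calculated as the MIC50 of the positive control 5-cyano-2-(4-nitrophenoxy)pyridine divided by the MIC50 of the test compound. Both were measured in parallel in the same HeLa CPE test (48/72 h microscopic reading) against RV-1A, RV-2 or coxsackievirus A21.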

Echovirus = assay: Antiviral activity against Echo 12; assay type: functional; outline: as §1
Enterovirus [3] = assay: Ratio of the MIC50 of 6-(4-Nitro-phenoxy)-nicotinonitrile compared to compound obtained in the same test for Rhinovirus (RV)-2; assay type: functional; outline: as §2
Mengo virus = assay: Antiviral activity against mengo; assay type: functional; conditions: Cardiovirus A; outline: as §1
Enterovirus [4] = assay: Antiviral activity against rhinovirus RV-1B; assay type: functional; outline: as §1
Enterovirus [5] = assay: Antiviral activity against rhinovirus RV-13; assay type: functional; outline: as §1
Coxsackievirus [6] = assay: Antiviral activity against rhinovirus Coxsackie B3; assay type: functional; outline: as §1
Enterovirus [7] = assay: Compound was evaluated for inhibition of rhinovirus RV-Hanks 75%; assay type: functional
Enterovirus [8] = assay: Antiviral activity against rhinovirus RV-10; assay type: functional; outline: as §1
Enterovirus [9] = assay: Antiviral activity against rhinovirus RV-32; assay type: functional; outline: as §1
Enterovirus [10] = assay: Antiviral activity against rhinovirus RV-21; assay type: functional
Outline: (§3)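 HeLa monolayers (1.0-1.3×10^5 cells/well, grown 24 h at 36 °C to 60-75% cover) refed with maintenance E-MEM (1-2% heat-inactivated FCS) holding two-fold serial dilutions from a 200 μg/mL DMSO stock (final DMSO ≤0.1%). Challenged with 10-100 TCID50 virus, 36 °C, 5% CO2. CPE read microscopically at 48 and 72 h. MIC50 is the lowest concentration cutting CPE ≥50% vs virus control.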

Enterovirus [11] = assay: Antiviral activity against rhinovirus RV-64; assay type: functional; outline: as §1
Enterovirus [12] = assay: Antiviral activity against rhinovirus RV-55; assay type: functional; outline: as §1
Enterovirus [13] = assay: Compound was evaluated for inhibition of rhinovirus RV-Hanks at a dose of 50 ug/mL by < 50%; assay type: functional
Enterovirus [14] = assay: Antiviral activity against rhinovirus RV-29; assay type: functional; outline: as §1
Enterovirus [15] = assay: Antiviral activity against rhinovirus RV-74; assay type: functional; outline: as §1
Enterovirus [16] = assay: Antiviral activity against rhinovirus RV-14; assay type: functional; outline: as §1
Enterovirus [17] = assay: Antiviral activity against rhinovirus RV-9; assay type: functional; outline: as §1
Enterovirus [18] = assay: Antiviral activity against rhinovirus RV-4; assay type: functional; outline: as §1
Enterovirus [19] = assay: Antiviral activity against rhinovirus RV-68; assay type: functional; outline: as §1
Enterovirus [20] = assay: Antiviral activity against rhinovirus RV-8; assay type: functional; outline: as §1
Coxsackievirus [21] = assay: Antiviral activity against coxsackie B4; assay type: functional; outline: as §1
Enterovirus [22] = assay: Antiviral activity against rhinovirus RV-39; assay type: functional; outline: as §1
Enterovirus [23] = assay: Antiviral activity against rhinovirus RV-49; assay type: functional; outline: as §1
Enterovirus [24] = assay: Antiviral activity against rhinovirus RV-5; assay type: functional; outline: as §1
Enterovirus [25] = assay: Antiviral activity against rhinovirus RV-Hanks; assay type: functional; outline: as §1
Coxsackievirus [26] = assay: Lowest concentration to reduce viral effect by 50% or more against coxsackie virus A21; assay type: functional; outline: as §1
Enterovirus [27] = assay: Antiviral activity against rhinovirus RV-33; assay type: functional; outline: as §1
HeLa = assay: Cytotoxicity concentration in HeLa cells; assay type: cell-based; conditions: human; outline: as §1
Enterovirus C = assay: Antiviral activity against Poliovirus type 2; assay type: functional; outline: as §3
Enterovirus [28] = assay: Antiviral activity against rhinovirus RV-44; assay type: functional; outline: as §1
Coxsackievirus [29] = assay: Ratio of the MIC50 of 6-(4-Nitro-phenoxy)-nicotinonitrile compared to compound obtained in the same test for coxsackie A21; assay type: functional; outline: as §2
Enterovirus [30] = assay: Lowest concentration to reduce viral effect by 50% or more against Rhinovirus (RV)-1A; assay type: functional; outline: as §1
Enterovirus [31] = assay: Compound was evaluated for inhibition of rhinovirus RV-Hanks at a dose of 50 ug/mL by <50%; assay type: functional
Enterovirus [32] = assay: Antiviral activity against rhinovirus Polio 2; assay type: functional; outline: as §3

## CS(=O)(=O)c1ccc(Oc2ccc(Cl)c(Cl)c2)nc1
Enterovirus [1]
  MIC50: 2 µM (≈ 0.636 µg/mL)
Enterovirus [2]
  Relative activity: 10.4
Echovirus
  MIC: < 4.1 µM
Enterovirus [3]
  Relative activity: 10.4
Mengo virus
  MIC: > 16 µM
Enterovirus [4]
  MIC: < 0.94 µM
Enterovirus [5]
  MIC: > 16 µM
Coxsackievirus [6]
  MIC: > 7.9 µM
Enterovirus [7]
  Inhibition: 65%
Enterovirus [8]
  MIC: < 4.1 µM
Enterovirus [9]
  MIC: 4.1 µM (≈ 1.3 µg/mL)
Enterovirus [10]
  MIC: 31 µM (≈ 9.86 µg/mL)
Enterovirus [11]
  MIC: 0.94 µM (≈ 0.299 µg/mL)
Enterovirus [12]
  MIC: < 2 µM
Enterovirus [13]
  inhibition at 50 µg/mL: 25%
Enterovirus [14]
  MIC: 4.1 µM (≈ 1.3 µg/mL)
Enterovirus [15]
  MIC: 7.9 µM (≈ 2.51 µg/mL)
Enterovirus [16]
  MIC: > 31 µM
Enterovirus [17]
  MIC: 31 µM (≈ 9.86 µg/mL)
Enterovirus [18]
  MIC: 79 µM (≈ 25.1 µg/mL)
Enterovirus [19]
  MIC: > 31 µM
Enterovirus [20]
  MIC: > 39 µM
Coxsackievirus [21]
  MIC: 39 µM (≈ 12.4 µg/mL)
Enterovirus [22]
  MIC: 20 µM (≈ 6.36 µg/mL)
Enterovirus [23]
  MIC: < 2 µM
Enterovirus [24]
  MIC: > 39 µM
Enterovirus [25]
  MIC: 31 µM (≈ 9.86 µg/mL)
Coxsackievirus [26]
  MIC50: 20 µM (≈ 6.36 µg/mL)
Enterovirus [27]
  MIC: 2 µM (≈ 0.636 µg/mL)
HeLa
  Toxicity: 157 µM
Enterovirus C
  MIC: > 39 µM
Enterovirus [28]
  MIC: 16 µM (≈ 5.09 µg/mL)
Coxsackievirus [29]
  Relative activity: 0.65
Enterovirus [30]
  MIC50: 1 µM (≈ 0.318 µg/mL)

## N#Cc1ccc(Oc2ccc([N+](=O)[O-])cc2)nc1
Enterovirus [7]
  Inhibition: 85%
Enterovirus [31]
  inhibition at 50 µg/mL: 8%

## N#Cc1cc([N+](=O)[O-])ccc1Oc1ccc(Cl)c(Cl)c1
Enterovirus [1]
  MIC50: 0.26 µM (≈ 0.0804 µg/mL)
Enterovirus [32]
  MIC: 1.9 µM (≈ 0.587 µg/mL)
Enterovirus [2]
  Relative activity: 319
Echovirus
  MIC: 0.97 µM (≈ 0.3 µg/mL)
Enterovirus [3]
  Relative activity: 99.6
Mengo virus
  MIC: > 1.6 µM
Enterovirus [4]
  MIC: 0.81 µM (≈ 0.25 µg/mL)
Enterovirus [5]
  MIC: 0.81 µM (≈ 0.25 µg/mL)
Coxsackievirus [6]
  MIC: 4.9 µM (≈ 1.51 µg/mL)
Enterovirus [7]
  Inhibition: 100%
Enterovirus [8]
  MIC: < 1 µM
Enterovirus [9]
  MIC: 0.97 µM (≈ 0.3 µg/mL)
Enterovirus [10]
  MIC: 1.9 µM (≈ 0.587 µg/mL)
Enterovirus [11]
  MIC: 0.52 µM (≈ 0.161 µg/mL)
Enterovirus [12]
  MIC: 0.81 µM (≈ 0.25 µg/mL)
Enterovirus [13]
  inhibition at 50 µg/mL: 0%
Enterovirus [14]
  MIC: 0.81 µM (≈ 0.25 µg/mL)
Enterovirus [15]
  MIC: < 0.97 µM
Enterovirus [16]
  MIC: 3.2 µM (≈ 0.989 µg/mL)
Enterovirus [17]
  MIC: 0.42 µM (≈ 0.13 µg/mL)
Enterovirus [18]
  MIC: 0.97 µM (≈ 0.3 µg/mL)
Enterovirus [19]
  MIC: < 1.9 µM
Enterovirus [20]
  MIC: 0.52 µM (≈ 0.161 µg/mL)
Coxsackievirus [21]
  MIC: 4.9 µM (≈ 1.51 µg/mL)
Enterovirus [22]
  MIC: 0.42 µM (≈ 0.13 µg/mL)
Enterovirus [23]
  MIC: 0.81 µM (≈ 0.25 µg/mL)
Enterovirus [24]
  MIC: 2 µM (≈ 0.618 µg/mL)
Enterovirus [25]
  MIC: 0.42 µM (≈ 0.13 µg/mL)
Coxsackievirus [26]
  MIC50: 0.52 µM (≈ 0.161 µg/mL)
Enterovirus [27]
  MIC: 0.81 µM (≈ 0.25 µg/mL)
HeLa
  Toxicity: > 324 µM
Enterovirus [28]
  MIC: 0.81 µM (≈ 0.25 µg/mL)
Coxsackievirus [29]
  Relative activity: 99.6
Enterovirus [30]
  MIC50: 0.26 µM (≈ 0.0804 µg/mL)
